In the RNAGym collection of RNA variant scans (doi:10.1126/science.aae0568):
Variants at the floor of the assay were thinned out.

B1: tRNA (parent)
chain: GUUCCGUUGGCGUAAUGGUAACGCGUCUCCCUCCUAAGGAGAAGACUGCGGGUUCGAGUCCCGUACGGAACG

Variants of: B1
Experiment: yeast fitness relative to wild type (ratio to wild type); higher = fitter; tRNA-Arg(CCU), competitive growth, 37 C, YPD
Summary of the method: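 Changes in genotype frequencies gave Darwinian fitness relative to wild type. Frequencies were read by 100-nucleotide paired-end sequencing of gene amplicons before and after pooled Saccharomyces cerevisiae strains, carrying tRNA-Arg(CCU) gene variants at the native locus, were competed in YPD at 37°C for 24 hours in six replicates. A genotype was kept only with ≥ 100 starting reads, and estimates < 0.5 were set to 0.5.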

Row | Variant | yeast fitness
1 | GUUCCGUUGGCGUAAUGGUCACGCGUCUCCCUCCUAGGGAGAAGACUGCGGGUUCCAGUCCCGUAUGGAACG [A20C A37G G56C C66U] | ≤ 0.5
2 | GUUCCGUUGGCGUAAUGGUCACGCGUAUCAUUCCUAAGGAGAAGACUGCGGAUUCGAGUCCCGUACGGAACG [A20C C27A C30A C31U G52A] | ≤ 0.5
3 | GUUCCGUUGGCGUAAUGGUCACGCGUCUCCCUCCUAAGGAGAAGACUGCGGGUUCGAGUCCCGUCUGGAACG [A20C A65C C66U] | 0.619
4 | GUUCCGUUGGCGUAAUGGUCAGGCGUCUAGCUCCUAAGGAGAAGACUGCGGGUUCGAGUCCCGUACGGAACG [A20C C22G C29A C30G] | 0.616
5 | GUUCCGUUGGCGUAAUGGUCACGCGUCUCCCUCCUAAGGAGAGGACUGCGGGUUCGAGUCCCGUACGGAACG [A20C A43G] | 1.01
6 | GUUCCGUUGGCGUAAUGGUCACGCGUCUCCCUCCUAAGGAGAUGACUGCGGGUUCGAGUCCCGUACGGAACG [A20C A43U] | 0.829
7 | GUUCCGUUGGCGUAAUGGUCACGCGUCUCCCUCCUAAGGAGUAGGCUGCGGGUUCGAGUCCCGUACGGAACG [A20C A42U A45G] | 0.77
8 | GUUCCGUUGGCGUAAUGGUCACGCGUCUCCCUCCUAAGGUGACGACUGCGGGUUCGAGUCCCGUACGGAACG [A20C A40U A43C] | 0.699
9 | GUUCCGUUGGCGUAAUGGUCACGCGUCUCCCUCCUAAGGGGAAGACUGCGGCUUCGAGUCCCGUACGGAACG [A20C A40G G52C] | ≤ 0.5
10 | GUUCCGUUGGCGUAAUGGUCACGUGUCUCCCUCCUAAGGAGAAGACUGCGGGUUCGAGUCCCGUAUGGAACG [A20C C24U C66U] | ≤ 0.5
11 | GUUCCGUUGGCGUAAUGGUCAUGCGUCUCCCUCCUAAGGAGAAGACUGCGGGUUCGAGUCCCGUGCGGAACG [A20C C22U A65G] | 0.596
12 | GUUCCGUUGGCGUAAUGGUCAUGCGCCUCCCUCCUAAGGAGAAGAGUGUGGGUUCGAGUCCCGUACGGCACG [A20C C22U U26C C46G C49U A69C] | ≤ 0.5
13 | GUUCCGUUGGCGUAAUGGUCACGGGUCUCCCUCCUAAGCAGAAGACUGCGGGUUCGAGUCCCGUACGCAACG [A20C C24G G39C G68C] | ≤ 0.5
14 | GUUCCGUUGGCGUAAUGGUCACGCGUCUCCCUCCUAAGGAGAAGCCUGCGGGUUCGAGUCCCCUACAGAACG [A20C A45C G63C G67A] | ≤ 0.5
15 | GUUCCGUUGGCGUAAUGGUCACGCGUCUCCCUCCUAAGGAGAAGACUGCGGGUUCGAGUCCCGUACGGCACG [A20C A69C] | 1.13
16 | GUUCCGUUGGCGUAAUGGUCACGCGUCUCCCUCCUAAGGAGAAGACUGCGGGUUCGAGUCCCGUACGGGACG [A20C A69G] | 1.01
17 | GUUCCGUUGGCGUAAUGGUCACGCGUCUCCCUCCUAAGGAGAAGUCUGCGGGUUCGAGUCCCGUACGGUACG [A20C A45U A69U] | 0.773
18 | GUUCCGUUGGCGUAAUGGUCACGUGUCUCCCUCCUAAGGAGUAGACUGCGGGUUCGAGCCCCGUACGGUACG [A20C C24U A42U U59C A69U] | 0.535
19 | GUUCCGUUGGCGUAAUGGUCACGCGUCUCCCUCCUAAGGAGAUGACUGCGGGUUCAAGUCCCGUACGGAACG [A20C A43U G56A] | 0.656

Row | Variant | yeast fitness
20 | GUUCCGUUGGCGUAAUGGUCAUGCGUCUGCCUCCUAAGGACAAGACUGGGGGAUCGAGUCCCGUACGGAACG [A20C C22U C29G G41C C49G U53A] | ≤ 0.5
21 | GUUCCGUUGGCGUAAUGGUCACGCGUCUCCCUCCUAAGGUGAAGACUGCGGGUUCGAGUCCCGUACGGAACG [A20C A40U] | 0.855
22 | GUUCCGUUGGCGUAAUGGUCACGCGUCUCCCUCCUAAGGCGAAGACUGCGGGUUCGAGUCCCGUACGGAACG [A20C A40C] | 0.788
23 | GUUCCGUUGGCGUAAUGGUCACGAGUCUGCCUCGUAAGGAGAAGACUGCGGGUUCAAGUCCCGUGCGGCACG [A20C C24A C29G C34G G56A A65G A69C] | 0.856
24 | GUUCCGUUGGCGUAAUGGUCACGCGUCUCCCUCCUAAGGGGUAGACUGCACGUUCGAGUCCCGUACGGAACG [A20C A40G A42U G50A G51C] | ≤ 0.5
25 | GUUCCGUUGGCGUAAUGGUCAUGCGUCUCCCUUCUAAGGAGAAGACUGCGGGUUCGAGUCCCGUAAGGAACG [A20C C22U C33U C66A] | ≤ 0.5
26 | GUUCCGUUGGCGUAAUGGUCACGCGUCUCCCUCCUAAGGAGAAGUCUGCGGGUUCGAGUCCCGUGCGGAACG [A20C A45U A65G] | 0.58
27 | GUUCCGUUGGCGUAAUGGUCACGCGUCUCCCUCCUAAGGAGAAGGCUGCGGGUUCGAGUCCCGUACGGAACG [A20C A45G] | 0.853
28 | GUUCCGUUGGCGUAAUGGUCACGCGUCUCCCUCCUAAGGAGAAGUCUGCGGGUUCGAGUCCCGUACGGAACG [A20C A45U] | 0.8
29 | GUUCCGUUGGCGUAAUGGUCAUGCGUCUGCCUCCUAAGGACAAGACUGGGGGAUCGAGUCCCGUAUGGAACG [A20C C22U C29G G41C C49G U53A C66U] | ≤ 0.5
30 | GUUCCGUUGGCGUAAUGGUCACGCGUCUCCCUCCUAAGGAGCAGACUGCGGGUUCGAGUACCGUACGGAACG [A20C A42C C60A] | ≤ 0.5
31 | GUUCCGUUGGCGUAAUGGUCACGUGUCUCCCUCCUAAGGAGAAGACUGCGGGUUCGAGUCCCGUACGGAACG [A20C C24U] | 0.798
32 | GUUCCGUUGGCGUAAUGGUCACGAGUCUCCCUCCUAAGGAGAAGACUGCGGGUUCGAGUCCCGUACGGAACG [A20C C24A] | 0.751
33 | GUUCCGUUGGCGUAAUGGUCAUGCGUCUCCCUCCUAAGGUGAAGACUGCGGGUUCGAGUCCCGUACGGAACG [A20C C22U A40U] | ≤ 0.5
34 | GUUCCGUUGGCGUAAUGGUCACGCGUCUCCCUCCUAGGGAGAAGACUGCGGGUUCGAGUCCCGUACGGAACG [A20C A37G] | 0.704
35 | GUUCCGUUGGCGUAAUGGUCACGCGUCUCCCUCCUAUGGAGAAGACUGCGGGUUCGAGUCCCGUACGGAACG [A20C A37U] | 0.817
36 | GUUCCGUUGGCGUAAUGGUCACGAGUCUCCCUCCUCAGGAGAAGACUCCGGGUUCGAGUCCCGUACGGAACG [A20C C24A A36C G48C] | ≤ 0.5
37 | GUUCCGUUGGCGUAAUGGUCAUGCGUCUCCCUCCUAAGGAGAUGACUGCGGGUUCGAGUCCCGUACGGCACG [A20C C22U A43U A69C] | ≤ 0.5
38 | GUUCCGUUGGCGUAAUGGUCAGGCGUCUCCCUACUAAGGAGAAGACUGCGGGUUCGAGCCCCGUACGGAACG [A20C C22G C33A U59C] | ≤ 0.5
